Assay type in all cases: protein assay
Test [1] deals with Bcl-xL/Bcl-2-binding component 3 (Homo sapiens, UniProt Q07817+Q9BXH1). Nature of the test: Inhibition of GST-tagged Bcl-xl/FITC-conjugated PUMA interaction by fluorescence polarisation assay.
The next test addresses Bcl-xL/BAK (Homo sapiens, UniProt Q07817). As to the kind of experiment: Inhibition of GST-tagged […]/FITC-conjugated Bak interaction by fluorescence polarisation assay.
Test [2] deals with Bcl-xL/BH3-interacting domain death agonist (Homo sapiens, UniProt Q07817). Nature of the test: Inhibition of GST-tagged Bcl-xl/FITC-conjugated Bid interaction by fluorescence polarisation assay.
Chain of Bcl-xL/BH3-interacting domain death agonist (Q07817 whole entry, the tested form may be a part): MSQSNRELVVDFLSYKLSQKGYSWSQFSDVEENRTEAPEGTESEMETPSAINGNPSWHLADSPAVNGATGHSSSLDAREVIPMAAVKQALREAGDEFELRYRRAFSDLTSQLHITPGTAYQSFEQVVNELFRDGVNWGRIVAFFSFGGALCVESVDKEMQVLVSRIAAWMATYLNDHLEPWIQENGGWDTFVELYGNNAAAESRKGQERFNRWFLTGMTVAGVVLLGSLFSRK
Chain of Bcl-xL/BH3-interacting domain death agonist (P55957 whole entry, further chain, the tested form may be a part): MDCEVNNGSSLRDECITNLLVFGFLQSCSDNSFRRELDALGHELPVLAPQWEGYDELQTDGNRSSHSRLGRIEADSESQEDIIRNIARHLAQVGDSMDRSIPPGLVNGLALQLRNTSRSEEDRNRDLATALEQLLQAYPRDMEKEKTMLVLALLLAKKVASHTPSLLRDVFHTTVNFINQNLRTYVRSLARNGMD
The target in test [3] is Bcl-xL/Bcl-2-like protein 11 (Homo sapiens, UniProt Q07817). As to the kind of experiment: Inhibition of GST-tagged Bcl-xl/FITC-conjugated Bim interaction by fluorescence polarisation assay.
Chain of Bcl-xL/Bcl-2-like protein 11 (Q07817 whole entry): as the sequence (Q07817 whole entry, the tested form may be a part) above
Chain of Bcl-xL/Bcl-2-like protein 11 (O43521 whole entry, further chain): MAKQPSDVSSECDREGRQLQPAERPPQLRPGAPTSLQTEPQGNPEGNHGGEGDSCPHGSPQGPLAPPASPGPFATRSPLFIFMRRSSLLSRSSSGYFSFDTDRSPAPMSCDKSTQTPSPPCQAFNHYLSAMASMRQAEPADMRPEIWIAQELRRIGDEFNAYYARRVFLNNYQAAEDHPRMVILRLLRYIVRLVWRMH
The target in a further test is Bcl-xL/BAX (Homo sapiens, UniProt Q07812+Q07817). Nature of the test: Inhibition of GST-tagged Bcl-xl/FITC-conjugated Bax interaction by fluorescence polarisation assay.
Chain of Bcl-xL/BAX (Q07817 whole entry, the tested form may be a part): as the sequence (Q07817 whole entry, the tested form may be a part) above
Chain of Bcl-xL/BAX (Q07812 whole entry, the tested form may be a part): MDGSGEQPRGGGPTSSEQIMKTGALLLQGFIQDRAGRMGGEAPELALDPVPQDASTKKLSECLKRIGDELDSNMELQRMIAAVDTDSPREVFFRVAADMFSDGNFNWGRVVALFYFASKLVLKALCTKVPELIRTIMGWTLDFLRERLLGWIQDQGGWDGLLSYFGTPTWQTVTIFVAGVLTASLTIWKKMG
In test [4] the target is Apoptosis regulator BAX/Bcl-2 (Homo sapiens, UniProt P10415+Q07812). As to the kind of experiment: Inhibition of GST-tagged Bcl-2/FITC-conjugated Bax interaction by fluorescence polarisation assay. The method in brief: (§1)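 Recombinant GST-fused anti-apoptotic protein (Bcl-xl, Bcl-2, Bfl-1 or Mcl-1, each lacking its C-terminal tail) at 100 nM, incubated in the dark with 15 nM N-terminally FITC-labelled BH3 peptide (Bak, Bax, Bid or Bim) and a range of compound concentrations. Fluorescence polarisation was read, and IC50 was derived from the concentration-response curve.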
Chain of Apoptosis regulator BAX/Bcl-2 (P10415 whole entry, the tested form may be a part): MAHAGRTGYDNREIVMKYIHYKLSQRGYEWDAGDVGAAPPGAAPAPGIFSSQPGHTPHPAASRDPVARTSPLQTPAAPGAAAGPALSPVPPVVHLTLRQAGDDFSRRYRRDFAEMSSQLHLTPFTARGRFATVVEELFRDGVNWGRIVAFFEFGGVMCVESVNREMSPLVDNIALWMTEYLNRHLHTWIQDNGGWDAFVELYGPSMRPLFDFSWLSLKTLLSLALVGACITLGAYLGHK
Chain of Apoptosis regulator BAX/Bcl-2 (Q07812 whole entry, the tested form may be a part): as the sequence (Q07812 whole entry, the tested form may be a part) above

Test [5] addresses Apoptosis regulator BAX/Induced myeloid leukemia cell differentiation protein Mcl-1 (Homo sapiens, UniProt Q07812+Q07820). Nature of the test: Inhibition of GST-tagged Mcl-1/FITC-conjugated Bax interaction by fluorescence polarisation assay. The method in brief:
as §1

In test [6] the target is Apoptosis regulator BAX/Bcl-2-related protein A1 (Homo sapiens, UniProt Q07812+Q16548). As to the kind of experiment: Inhibition of GST-tagged Bfl-1/FITC-conjugated Bax interaction by fluorescence polarisation assay. The procedure, abridged:
as §1

Chain of Bcl-xL/Bcl-2-binding component 3 (Q07817 whole entry): as the sequence (Q07817 whole entry, the tested form may be a part) above
Chain of Bcl-xL/Bcl-2-binding component 3 (Q9BXH1 whole entry): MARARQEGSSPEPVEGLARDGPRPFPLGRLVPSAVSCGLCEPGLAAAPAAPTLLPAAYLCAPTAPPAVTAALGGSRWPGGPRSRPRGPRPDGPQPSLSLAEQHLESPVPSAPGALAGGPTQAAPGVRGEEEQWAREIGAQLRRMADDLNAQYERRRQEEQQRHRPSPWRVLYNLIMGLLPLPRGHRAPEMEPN
Chain of Bcl-xL/BAK (Q07817 whole entry, the tested form may be a part): as the sequence (Q07817 whole entry, the tested form may be a part) above
Chain of Bcl-xL/BAK (Q16611 whole entry, further chain, the tested form may be a part): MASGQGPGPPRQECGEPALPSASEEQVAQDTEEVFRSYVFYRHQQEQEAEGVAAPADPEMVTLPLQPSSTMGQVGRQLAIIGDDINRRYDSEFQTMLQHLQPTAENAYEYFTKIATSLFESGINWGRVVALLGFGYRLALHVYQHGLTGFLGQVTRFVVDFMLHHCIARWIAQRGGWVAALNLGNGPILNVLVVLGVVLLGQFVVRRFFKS
Chain of Apoptosis regulator BAX/Induced myeloid leukemia cell differentiation protein Mcl-1 (Q07820 whole entry): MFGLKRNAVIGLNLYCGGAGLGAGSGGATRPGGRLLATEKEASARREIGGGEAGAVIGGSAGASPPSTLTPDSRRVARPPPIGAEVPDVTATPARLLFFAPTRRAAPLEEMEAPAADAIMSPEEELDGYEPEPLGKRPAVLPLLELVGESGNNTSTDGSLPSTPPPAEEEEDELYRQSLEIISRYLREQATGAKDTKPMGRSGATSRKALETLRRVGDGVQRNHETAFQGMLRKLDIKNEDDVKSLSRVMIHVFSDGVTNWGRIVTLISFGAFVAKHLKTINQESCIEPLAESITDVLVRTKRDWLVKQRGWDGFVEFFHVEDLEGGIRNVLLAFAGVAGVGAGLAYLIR
Chain of Apoptosis regulator BAX/Induced myeloid leukemia cell differentiation protein Mcl-1 (Q07812 whole entry): as the sequence (Q07812 whole entry, the tested form may be a part) above
Chain of Apoptosis regulator BAX/Bcl-2-related protein A1 (Q07812 whole entry): as the sequence (Q07812 whole entry, the tested form may be a part) above
Chain of Apoptosis regulator BAX/Bcl-2-related protein A1 (Q16548 whole entry): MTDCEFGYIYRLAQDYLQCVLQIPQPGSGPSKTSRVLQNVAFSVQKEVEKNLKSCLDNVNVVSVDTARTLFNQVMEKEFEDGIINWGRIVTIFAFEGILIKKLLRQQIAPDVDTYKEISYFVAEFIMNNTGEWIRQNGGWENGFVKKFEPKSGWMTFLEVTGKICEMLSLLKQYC

Take `CCOc1nc2ccccc2cc1-c1cc(C(C)C)c2cc(-c3cc(C(C)C)c4ccc(OC)nc4c3)c(OC)nc2c1`: the half-inhibitory concentration (IC50) in test [1] stood at 54 µM; at Bcl-xL/BAK, 74 µM; in test [2], 21 µM; in test [3], 47 µM; against Bcl-xL/BAX it was 243 µM.

For `COc1ccc2c(CC(C)C)cc(-c3cc4c(C(C)C)cccc4nc3OC)cc2n1`, the IC50 was greater than 1000 µM in test [1]; greater than 1000 µM against Bcl-xL/BAK; greater than 1000 µM in test [2]; 29 µM in test [3]; greater than 1000 µM on Bcl-xL/BAX.

For the molecule `CCC(C)c1cc(-c2cc3c(CC(C)C)cc(-c4cc5c(C(C)C)cccc5nc4OC)cc3nc2OC)cc2nc(OC)ccc12` (racemic), the IC50 in test [4] was found to be 43 µM; in test [1] it was 42 µM; on Bcl-xL/BAK, 25 µM; in test [2], 27 µM; in test [3], 92.5 µM; in test [5], 45.5 µM. Further, the figures for the IC50 (in test [6]; against Bcl-xL/BAX) were 68 µM and 26 µM, respectively.

Source of the values: ChEMBL document CHEMBL1250523, “Synthesis and biological activities of new di- and trimeric quinoline derivatives” (Bioorg Med Chem, 2010).
